# Test results: ChEMBL document CHEMBL1126707, “Tetrapeptide tachykinin antagonists: synthesis and modulation of the physicochemical and pharmacological properties of a new series of partially cyclic analogs” (J Med Chem, 1993); call rule not given here
# Experiments:
# [1] = Solubility was evaluated; assay type: physicochemical
# Substance-K receptor [2] = biological target: T1, Substance-K receptor (Homo sapiens, UniProt P21452); experiment: Tested for binding affinity against human NK-2 receptor transfected on CHO cells using [125I]-His] NKA as radioligand; assay type: cell-based
# T1 sequence (P21452 whole entry): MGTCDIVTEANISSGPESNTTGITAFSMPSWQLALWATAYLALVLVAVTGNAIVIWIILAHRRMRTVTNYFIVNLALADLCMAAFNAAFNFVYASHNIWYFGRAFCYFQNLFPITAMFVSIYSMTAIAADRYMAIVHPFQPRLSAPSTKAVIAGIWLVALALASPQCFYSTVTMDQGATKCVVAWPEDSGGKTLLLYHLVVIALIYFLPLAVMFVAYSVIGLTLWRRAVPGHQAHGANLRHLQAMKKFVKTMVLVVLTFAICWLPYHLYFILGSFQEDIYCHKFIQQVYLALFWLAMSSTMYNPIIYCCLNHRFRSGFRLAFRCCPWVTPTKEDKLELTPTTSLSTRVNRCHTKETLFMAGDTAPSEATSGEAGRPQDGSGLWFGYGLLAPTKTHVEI
# Substance-K receptor [3] = biological target: T2, Substance-K receptor (Oryctolagus cuniculus, UniProt P79218); experiment: Tested for antagonist activity against NK-2 receptor in rabbit pulmonary artery by using Neurokinin A as agonist; assay type: functional; conditions: read-out: pA2 (converted)
# T2 sequence (P79218 whole entry): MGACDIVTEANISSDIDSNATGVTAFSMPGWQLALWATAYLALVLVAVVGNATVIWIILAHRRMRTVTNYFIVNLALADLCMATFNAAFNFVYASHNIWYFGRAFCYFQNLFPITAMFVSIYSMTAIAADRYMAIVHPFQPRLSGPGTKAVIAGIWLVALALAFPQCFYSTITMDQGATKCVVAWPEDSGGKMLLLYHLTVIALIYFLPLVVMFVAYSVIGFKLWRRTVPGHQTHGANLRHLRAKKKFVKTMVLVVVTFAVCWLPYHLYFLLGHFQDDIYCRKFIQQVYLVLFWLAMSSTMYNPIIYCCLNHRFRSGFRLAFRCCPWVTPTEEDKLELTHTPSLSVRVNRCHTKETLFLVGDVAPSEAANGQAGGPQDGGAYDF
# Procedure, shortened: (§1)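 Isolated-organ contractile bioassays: SP on rabbit vena cava (NK-1), neurokinin A on rabbit pulmonary artery (NK-2), neurokinin B on rat portal vein (NK-3); antagonist apparent affinity expressed as pA2 by Schild plot.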
# Substance-K receptor [4] = biological target: T3, Substance-K receptor (Rattus norvegicus, UniProt P16610); experiment: Tested for binding affinity against rat NK-2 receptor transfected on CHO cells using [125I]-His] NKA as radioligand; assay type: cell-based
# T3 sequence (P16610 whole entry): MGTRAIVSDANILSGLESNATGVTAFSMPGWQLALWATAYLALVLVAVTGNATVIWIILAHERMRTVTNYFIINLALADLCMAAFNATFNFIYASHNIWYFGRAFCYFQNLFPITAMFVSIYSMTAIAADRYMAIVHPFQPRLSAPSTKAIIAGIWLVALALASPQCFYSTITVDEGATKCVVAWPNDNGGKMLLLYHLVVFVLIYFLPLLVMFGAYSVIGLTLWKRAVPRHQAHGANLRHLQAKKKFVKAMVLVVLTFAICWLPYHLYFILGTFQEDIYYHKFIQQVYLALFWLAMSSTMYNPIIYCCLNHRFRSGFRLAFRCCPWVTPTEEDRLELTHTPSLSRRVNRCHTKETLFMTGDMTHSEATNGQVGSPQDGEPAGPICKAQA
# Neuromedin-K receptor = biological target: T4, Neuromedin-K receptor (Rattus norvegicus, UniProt P16177); experiment: Tested for antagonist activity against NK-3 receptor in rat portal vein by using Neurokinin B as agonist; assay type: functional; conditions: read-out: pA2 (converted); procedure, shortened: as §1
# T4 sequence (P16177 whole entry): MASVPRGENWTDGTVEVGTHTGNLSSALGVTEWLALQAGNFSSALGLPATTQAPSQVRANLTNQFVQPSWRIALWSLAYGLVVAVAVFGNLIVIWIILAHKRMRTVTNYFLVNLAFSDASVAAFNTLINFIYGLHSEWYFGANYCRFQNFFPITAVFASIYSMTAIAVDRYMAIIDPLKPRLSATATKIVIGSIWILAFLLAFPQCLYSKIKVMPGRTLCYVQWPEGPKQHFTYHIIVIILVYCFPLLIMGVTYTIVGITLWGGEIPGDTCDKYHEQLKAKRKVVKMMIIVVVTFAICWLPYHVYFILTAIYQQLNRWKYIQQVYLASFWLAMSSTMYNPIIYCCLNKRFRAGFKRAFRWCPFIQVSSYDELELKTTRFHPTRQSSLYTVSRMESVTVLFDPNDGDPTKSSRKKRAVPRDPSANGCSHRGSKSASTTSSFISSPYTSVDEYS
# Mus musculus [5] = experiment: Tested for antinociceptive activity against mouse hotplate test for 10 min after intravenous injection at 0.5 […] (P*<0.01); assay type: functional
# Mus musculus [6] = experiment: Tested for antinociceptive activity against mouse hotplate test for 60 min after oral administration of 40 mg/kg (P*<0.05); assay type: functional
# Procedure, shortened: (§2)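 Male CD1 mice (25-30 g) on a 55 ± 0.2 °C plate; forepaw-licking latency measured 60 min after oral 40 mg/kg given in water (soluble) or 0.2% hydroxypropylcellulose (insoluble); % increase of reaction time versus vehicle controls; groups of 12 animals; Dunnett t-test.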
# Rattus norvegicus [7] = species: Rattus norvegicus; experiment: Tested for its ability to promote degranulation of rat peritoneal mast cells at 0.1 mM or lower; No degranulation; assay type: functional, cell-based
# Procedure, shortened: (§3)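 Peritoneal mast cells lavaged from male Sprague-Dawley rats (350-400 g), buffer pH 6.8, 2 × 10^4 cells/mL, preincubated 10 min at 37 °C, then exposed to compound (10^-7 to 10^-4 M, in water or DMSO) 10 min at 37 °C; iced, centrifuged; histamine in supernatant and pellet measured fluorimetrically with o-phthalaldehyde, as % of total.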
# Mus musculus [8] = experiment: Tested for antinociceptive activity against mouse hotplate test for 10 min after intravenous injection at 0.5 […] (P*<0.05); assay type: functional
# Substance-K receptor [9] = biological target: T1, Substance-K receptor; experiment: Tested for binding affinity against human NK-2 receptor
# Substance-K receptor [10] = biological target: T3, Substance-K receptor; experiment: Tested for binding affinity against rat NK-2 receptor
# Rattus norvegicus [11] = species: Rattus norvegicus; experiment: Tested for its ability to promote degranulation of rat peritoneal mast cells; assay type: functional, cell-based; procedure, shortened: as §3
# [12] = biological target: Substance-P receptor (Oryctolagus cuniculus); experiment: Tested for antagonist activity against NK1 receptor in rabbit vena cava by using substance P (SP) as agonist; conditions: read-out: pA2 (converted)
# Mus musculus [13] = experiment: Tested for antinociceptive activity in hot plate test at 60 min after 40 mg/kg oral administration in mouse; insoluble; assay type: functional, organism-based; design: dose 40 mg/kg; conditions: at 40 mg/kg; procedure, shortened: as §2
# Mus musculus [14] = experiment: Tested for antinociceptive activity in hot plate test at 10 min after 0.5 mg/kg intravenous administration in mouse; insoluble; assay type: functional, organism-based; design: dose 0.5 mg/kg; conditions: at 0.5 mg/kg
# Substance-P receptor [15] = biological target: T5, Substance-P receptor (Homo sapiens, UniProt P25103); experiment: Tested for binding affinity against human NK-1 receptor transfected on CHO cells using [125I]-Tyr] SP as radioligand; assay type: cell-based
# T5 sequence (P25103 whole entry): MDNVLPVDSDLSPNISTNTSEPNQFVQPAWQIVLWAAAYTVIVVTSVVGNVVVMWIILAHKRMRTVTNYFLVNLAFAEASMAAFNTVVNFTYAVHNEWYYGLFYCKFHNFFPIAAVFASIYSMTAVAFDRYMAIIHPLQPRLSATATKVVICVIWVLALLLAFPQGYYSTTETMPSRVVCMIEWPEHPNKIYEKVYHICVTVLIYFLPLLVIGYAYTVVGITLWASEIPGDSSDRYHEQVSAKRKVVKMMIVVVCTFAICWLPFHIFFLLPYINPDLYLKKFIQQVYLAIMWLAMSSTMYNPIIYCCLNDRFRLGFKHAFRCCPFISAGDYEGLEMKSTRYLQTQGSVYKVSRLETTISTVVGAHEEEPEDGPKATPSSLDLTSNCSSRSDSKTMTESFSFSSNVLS
# Substance-P receptor [16] = biological target: T6, Substance-P receptor (Rattus norvegicus, UniProt P14600); experiment: Tested for the binding affinity against rat neurokinin-1 (NK-1) receptor transfected on CHO cells using [125I]-Tyr] SP as radioligand; assay type: cell-based
# T6 sequence (P14600 whole entry): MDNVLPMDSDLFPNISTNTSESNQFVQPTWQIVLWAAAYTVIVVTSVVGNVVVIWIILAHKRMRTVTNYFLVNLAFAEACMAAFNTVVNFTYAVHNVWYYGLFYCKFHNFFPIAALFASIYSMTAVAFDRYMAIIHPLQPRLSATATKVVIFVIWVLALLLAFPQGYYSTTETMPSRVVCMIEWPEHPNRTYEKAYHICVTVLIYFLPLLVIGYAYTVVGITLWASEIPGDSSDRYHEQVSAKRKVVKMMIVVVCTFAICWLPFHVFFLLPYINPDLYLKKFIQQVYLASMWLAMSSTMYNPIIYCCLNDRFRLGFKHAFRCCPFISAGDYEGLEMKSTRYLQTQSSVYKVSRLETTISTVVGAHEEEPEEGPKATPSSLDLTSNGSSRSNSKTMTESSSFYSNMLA
# Substance-K receptor [17] = biological target: T3, Substance-K receptor; experiment: Tested for the binding affinity against rat neurokinin-2 (NK-2) receptor transfected on CHO cells using [125I]-His] NKA as radioligand; assay type: cell-based
# Rattus norvegicus [18] = species: Rattus norvegicus; experiment: Binding affinity by displacement of tritiated substance P from its binding sites on membrane preparations from rat brain
# Mus musculus [19] = species: Mus musculus; experiment: Binding affinity by displacement of tritiated substance P from its binding sites on membrane preparations from mouse brain
# [20] = biological target: Substance-P receptor (Oryctolagus cuniculus); experiment: Tested for antagonist activity against NK1 receptor in rabbit vena cava by using substance P (SP) as agonist; conditions: read-out: pA2 (converted); remark: listed apart in the source
# Substance-P receptor [21] = biological target: T5, Substance-P receptor; experiment: Tested for binding affinity against human NK-1 receptor
# Substance-P receptor [22] = biological target: T6, Substance-P receptor; experiment: Tested for binding affinity against rat NK-1 receptor
solubility [1],IC50 (Substance-K receptor [2]),Kb (Substance-K receptor [3]),Kb (Neuromedin-K receptor),IC50 (Substance-K receptor [9]),IC50 (Substance-K receptor [10]),Kb [12],SMILES,Increase (Mus musculus [6]),Increase (Mus musculus [8]),other results
< 0.01 mg/mL,17 nM,12600 nM,12600 nM,–,–,–,CN(Cc1ccccc1)C(=O)[C@H](Cc1ccccc1)NC(=O)[C@@H](Cc1cn(C=O)c2ccccc12)NC(=O)C[C@@H]1NC(=O)[C@@H]2C3CCC(CC3)N2C1=O,33%,51%,IC50 (Substance-K receptor [4]): 142 nM; IC50 (Rattus norvegicus [7]): Not Active
< 0.01 mg/mL,–,126 nM,100 nM,–,–,50.1 nM,CC(=O)n1cc(C[C@@H](NC(=O)C[C@@H]2NC(=O)[C@@H]3C4CCC(CC4)N3C2=O)C(=O)N[C@@H](Cc2ccccc2)C(=O)N(C)Cc2ccccc2)c2ccccc21,–,–,–
–,99 nM,3980 nM,1580 nM,–,–,–,CC(=O)N[C@H](C(=O)N[C@H](Cc1cn(C=O)c2ccccc12)C(=O)N[C@@H](Cc1ccccc1)C(=O)N(C)Cc1ccccc1)C(C)O (stereo not given in full),–,–,Increase (Mus musculus [13]): Insoluble; Increase (Mus musculus [14]): Insoluble; IC50 (Substance-P receptor [15]): 6 nM; IC50 (Substance-P receptor [16]): 3400 nM; IC50 (Substance-K receptor [17]): 824 nM; Ki (Rattus norvegicus [18]): 320 nM; Ki (Mus musculus [19]): 320 nM; Kb [20]: 79.4 nM
45 mg/mL,–,15800 nM,12600 nM,129 nM,388 nM,126 nM,CN(Cc1ccccc1)C(=O)[C@H](Cc1ccccc1)NC(=O)[C@@H](Cc1cn(C(=O)CCC(=O)O)c2ccccc12)NC(=O)C[C@@H]1NC(=O)[C@@H]2C3CCC(CC3)N2C1=O,53%,42%,IC50 (Substance-P receptor [21]): 85 nM; IC50 (Substance-P receptor [22]): 14500 nM
40 mg/mL,–,10000 nM,10000 nM,46 nM,244 nM,39.8 nM,CN(Cc1ccccc1)C(=O)[C@H](Cc1ccccc1)NC(=O)[C@@H](Cc1cn(C(=O)OCCCCCCN)c2ccccc12)NC(=O)C[C@@H]1NC(=O)[C@@H]2C3CCC(CC3)N2C1=O,62%,40%,IC50 (Substance-P receptor [21]): 34 nM; IC50 (Substance-P receptor [22]): 3140 nM; IC50 (Rattus norvegicus [11]): 13000 nM

SMILES,solubility [1],IC50 (Substance-K receptor [2]),Kb (Substance-K receptor [3]),Kb (Neuromedin-K receptor),IC50 (Substance-K receptor [9]),IC50 (Substance-K receptor [10]),Kb [12],Increase (Mus musculus [6]),Increase (Mus musculus [8]),other results
CN(Cc1ccccc1)C(=O)[C@H](Cc1ccccc1)NC(=O)[C@@H](Cc1c[nH]c2ccccc12)NC(=O)C[C@@H]1NC(=O)[C@@H]2C3CCC(CC3)N2C1=O,< 0.01 mg/mL,65 nM,2000 nM,1580 nM,–,–,–,74%,–,IC50 (Substance-K receptor [4]): 65 nM; Increase (Mus musculus [5]): 66%; IC50 (Rattus norvegicus [7]): Not Active
CN(Cc1ccccc1)C(=O)[C@H](Cc1ccccc1)NC(=O)[C@@H](Cc1cn(C(=O)CCCCCCN)c2ccccc12)NC(=O)C[C@@H]1NC(=O)[C@@H]2C3CCC(CC3)N2C1=O,43 mg/mL,–,20000 nM,2000 nM,45 nM,188 nM,–,62%,54%,IC50 (Rattus norvegicus [11]): 13000 nM
